A short description of this series: Toxicity liver stage against HepG2, at 10uM. Format: cell-based. On the set-up: test concentration 10 uM, cell line HepG2-A16-CD81EGFP. The following applies: human, HepG2-A16-CD81EGFP cells; read-out: INHIBITION
In outline:
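Uninfected HepG2-A16-CD81EGFP cells, 3 × 10^3 per well, 1536-well, plated on prespotted compound at 10 μM final, parasite-free screening media added to match infected plates; puromycin 10 μM positive, DMSO 0.5% negative; run in parallel with 48 h PbLuc assay at 37 °C, 5% CO2; viability by CellTiter-Glo luminescence, normalized to controls.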
`COCCOc1ccnc(-c2noc([C@@H]3CCCN3CC(C)(C)C)n2)c1`: the cytotoxicity at 10 µM was -12.7%.

With `Cc1ccc(S(=O)(=O)NC[C@H]2OC[C@@H](NCc3ccncc3)[C@@H]2O)cc1`, the cytotoxicity at 10 µM came to 2.6%. On to `CCc1cnc2c(c1Nc1ccc(C)c(F)c1)c(=O)n(C)c(=O)n2C`, for which the cytotoxicity at 10 µM is -2.5%.

In the case of `CCOc1ccc(CNC(=O)c2cnc(OC)nc2)cc1`, the cytotoxicity at 10 µM is -0.121%.

For `O=C(COc1ccc(Cl)cc1)Nc1cnc(N2CCOCC2)nc1`, the cytotoxicity at 10 µM was -8.18%. With `Cc1nc(Nc2ccccn2)cc(N2CCN(S(C)(=O)=O)CC2)n1` the figure was 3.96%; with `Cc1ccc(N2CCO[C@H]3CN(C(=O)c4cccc(C)n4)C[C@H]32)nn1`, 4.94%; with `c1ccc(COC[C@]23COC[C@H]2CN(c2ncccn2)C3)nc1`, 2.14%. With `O=c1cc(Cn2ccnc2)nc2n1CCCN(Cc1cccs1)C2` the figure was 0.312%; with `Cc1ncsc1CN1CC[C@H]2OCC[C@@]2(C(=O)NCC2CC2)C1`, 2.4%; with `COc1c(C(=O)NCC(C)C)nnn1Cc1ccccc1`, 12%.

For `O=C(c1cc(C2CC2)on1)N1C[C@H]2CC[C@](O)(c3ccccc3F)[C@H]2C1`, the cytotoxicity at 10 µM came to 5.37%. The same measure for `O=C(Nc1cc(CCC2CCN(CCO)CC2)ccn1)c1ccccn1`: -4.03%. For `Cc1noc(C)c1-c1ccc(C2CCCN2C(=O)Cn2ccnc2)nc1` (stereo unspecified), the cytotoxicity at 10 µM is -10.2%. For the compound `CCc1nnc(Nc2cccc(C3CCN(S(=O)(=O)N(C)C)CC3)n2)s1`, the cytotoxicity at 10 µM is -16.2%. `Cc1cc(C(=O)N2CCc3nc4sc(C)cc4c(=O)n3CC2)on1`: the cytotoxicity at 10 µM is -16.2%. The same measure for `COCCN1CCC(Cc2cnc(-c3ccccc3C(=O)O)cn2)CC1`: -11.9%. The same measure for `Cc1cc(-c2cnc(N3CCOCC3)nc2-c2ccc(C)s2)on1`: -5.72%; for `O=C(C1CCCC1)N1CC2(CCN(C3COC3)C2)OCc2ccccc21` (stereo unspecified): 4.92%. With `O=C(C1CCCC1)N1CC2(CCN(C3COC3)CC2)Cc2ccccc21` the figure was 7.91%. Consider `OCc1c(Cl)ncn1-c1ccc(F)cc1`, for which the cytotoxicity at 10 µM is 6.61%. The same measure for `O=C(Cc1ccc2c(c1)CCCC2)Nc1cccnc1N1CCSCC1`: 11.4%.

Take `Cc1ccc(F)c(S(=O)(=O)NCc2[nH]ncc2Br)c1`: the cytotoxicity at 10 µM amounted to 0.67%. With `O=C(COCC1CCCO1)N(Cc1cccnc1)c1ccc(F)cc1` (stereo unspecified) the figure was -2.04%; with `COc1ccc(C(C)CCNC2CCN(c3ccccn3)CC2)cc1` (stereo unspecified), 5.29%.

Regarding `CCN(Cc1ncc(C(C)(C)C)o1)Cc1ccccc1C`, the cytotoxicity at 10 µM is -9.11%. With `Cc1nc(C(=O)N(CC(=O)N(C)C)CC(F)(F)F)c2ccccn12` the figure was -16.4%; with `CC(C)c1noc(C(C)N2CCN(Cc3nc4ccccc4[nH]3)CC2)n1` (stereo unspecified), -2.16%. With `O=C(CC1CCN(c2ncnc3ccccc23)CC1)N1CCCC1` the figure was 35.1%; with `Cc1ccc(CN(Cc2cc(C)no2)C2CC2)cc1`, -5.17%.

On to `O=C(CNc1cc(-n2cnnn2)ccc1F)NCc1ccccc1`, for which the cytotoxicity at 10 µM is -6.2%. The same measure for `O=C(NCC(O)COc1ccccc1)Nc1nncs1` (stereo unspecified): 0.555%; for `CS(=O)(=O)c1ccc(NC(=O)CSc2ccc3c(c2)CCC3)cn1`: 11.8%; for `Cc1ccc(CNC(=O)NC2CCCc3c2cnn3CCO)cn1` (stereo unspecified): -11.8%. With `Cc1cc(NC(=O)c2ccccc2Br)n(C)n1` the figure was -6.61%; with `COc1cc(C(=O)N(Cc2ccco2)C2CC2)cc(OC)c1OC`, 4.53%. With `CC(CN1CCOCC1)NC(=O)NCCc1ccc(Cl)s1` (stereo unspecified) the figure was -8.36%; with `Cc1ncc(CN(C)C(=O)Nc2cccc(CN3CCOC3=O)c2)s1`, -2.27%; with `CCc1cc(C)nc(N2CCN(C(C)c3nc(C)no3)CC2)n1` (stereo unspecified), -2.64%. Turning to `CNC(=O)CCCNCc1c(C)nn(CC(C)C)c1N(C)C`, the cytotoxicity at 10 µM was -2.51%. The same measure for `CCOCCN1CCc2cncnc2C1`: -20.7%; for `CC(O)CC(C)(C)CNS(=O)(=O)c1cccc(Cl)c1C#N` (stereo unspecified): -6.03%. Regarding `CC(Cn1cccn1)NCc1cnc(N2CCCC2)nc1` (stereo unspecified), the cytotoxicity at 10 µM is -13%. The same measure for `COc1ccccc1C1(CNc2snc(Cl)c2C#N)CCOCC1`: 10.2%; for `N#Cc1ccc(CNC(=O)NCCNC(=O)C2CCCC2)c(F)c1`: 4.17%; for `CC(C)Cc1noc(CN2CCC(NC(=O)c3cccs3)CC2)n1`: -17.9%. With `CCC(=O)N1CCC2(C=C(C(=O)N(C)C)c3ccccc32)CC1` the figure was -87.3%; with `Cc1cccc(CN2C[C@@H]3CN(C(=O)C4CCOC4)C[C@@H]3C2=O)c1` (stereo partly specified), -114%. With `O=C(c1ccoc1)N1CCC2(CCCN(c3ncc(F)cn3)C2)C1` (stereo unspecified) the figure was -98.3%; with `Cn1nc(C(=O)N2CCOCC2)c2c1CN(CC1CCC1)C2`, -103%. `Cn1nc(COc2cccnc2)c2c1CCN(c1ncccn1)C2`: the cytotoxicity at 10 µM was -105%. With `COCCC(=O)N1CCC2(COCc3cnc(N(C)C)nc32)C1` (stereo unspecified) the figure was -64.8%; with `c1coc(CN2CCO[C@@]3(CCC[C@@H]3COCc3nccs3)C2)c1`, -73.5%; with `Cn1cc(CN2CCC3(CCCN3S(C)(=O)=O)CC2)cn1`, 1.59%. With `Cc1ccsc1C(=O)N1Cc2ccccc2C2(CCN(C)CC2)C1` the figure was 2.6%. With `Cn1ncc2c(NC3CN4CCC3CC4)nc(-c3ccncc3)nc21` (stereo unspecified) the figure was 41.1%. With `CCCc1cc(CNc2cc(CCC)nc3ccnn23)on1`, the cytotoxicity at 10 µM is -6.75%. With `CCC(CO)N(Cc1cccc(-n2cccn2)c1)Cc1cccs1` (stereo unspecified) the figure was 7.63%; with `CCC1(CO)CCCN(C(=O)c2ccc(N3CCN(C)CC3)cc2)C1` (stereo unspecified), -4.71%. With `Cc1cc(N2CCC(CO)(CC3CCCCO3)CC2)nc2ccccc12` (stereo unspecified) the figure was 5.51%.

For `CCOc1ccnc(NCc2nc(C)cc(C(F)(F)F)n2)n1`, the cytotoxicity at 10 µM was -10.1%. Consider `CC(=O)Nn1c(C)cc(CN2CCC(C(=O)N3CCCC3)CC2)c1C`, for which the cytotoxicity at 10 µM came out at 1.57%. With `Cc1nc[nH]c1-c1nccn1-c1cccc(CN2CCCC2)c1` the figure was 4.36%; with `OCc1ccc(-c2c(-c3ccccc3)ncn2CCN2CCOCC2)o1`, -18.9%. With `CCCN1CCC(CC(=O)N[C@H](C(=O)O)c2cccc(F)c2F)CC1` the figure was 3.78%. As to `CCc1cc(NCc2cc3n(n2)CCCN(S(C)(=O)=O)C3)nc(C)n1`, the cytotoxicity at 10 µM was -1.52%. The same measure for `CN1CCC(N(CCc2ccccc2)C(=O)c2ccc(C#N)cc2)CC1`: -2.37%.

For the compound `CN1CCCN(C(=O)c2cc(CN(C)CCc3ccccc3)on2)CC1`, the cytotoxicity at 10 µM is -15.3%. For `Cc1cc(CN[C@@H](Cc2ccccc2)C(N)=O)c(C)s1`, the cytotoxicity at 10 µM is -0.527%. The same measure for `Cc1nc2ccccc2nc1NCc1nnc2n1CCC2`: -1.8%; for `O=C(O)Cc1cccc(-n2ccnc2-c2ccc(Cl)s2)c1`: 0.185%. For `CC(C)CN1CC2(CCN(C(=O)C3CNC(=O)N3)CC2)CC1=O` (stereo unspecified), the cytotoxicity at 10 µM was 2.18%. For the compound `Cc1ccc(NC2(C(=O)NCCCN)CCCC2)cc1`, the cytotoxicity at 10 µM amounted to 1.58%. Consider `CC(C)c1nnsc1CNC(=O)C1CCCN(C(=O)N(C)C)C1` (stereo unspecified), for which the cytotoxicity at 10 µM is -7.73%. Turning to `Cc1nn(C)c2nc(N(CCN(C)C)C3CCCC3)sc12`, the cytotoxicity at 10 µM is -1.93%. The same measure for `Cc1csc2c(N3CCC(NCCc4ccnn4C)CC3)ncnc12`: 0.429%; for `O=C1CCCCN1CCc1nc(-c2cccnn2)no1`: -5.67%; for `O=C1CCCCN1CCC(=O)N1CCCCC1c1ccc(F)cc1` (stereo unspecified): -41.7%.

Turning to `CCc1nnc(CN(C)c2nc(C(C)C)nc3c2cnn3C)o1`, the cytotoxicity at 10 µM is -9.52%. As for `COC[C@@]12CC[C@@H](N3CCOCC3)C[C@H]1CCN(c1ncccn1)C2`, the cytotoxicity at 10 µM was -11.9%.

On to `CC(C)c1cc(CN2CCC(CC(=O)O)CC2)no1`, for which the cytotoxicity at 10 µM is -2.53%. With `O=C(COc1cccc(F)c1)N1C[C@@H](O)[C@H](N2CCCC2)C1` the figure was -4.22%. For `CCc1cc(C(=O)N2CCCC2c2nc(C)c(F)c(O)n2)on1` (stereo unspecified), the cytotoxicity at 10 µM amounted to 0.626%. The same measure for `Cn1ccnc1CN1CCN(c2ccc(C#N)cc2F)CC1`: -2.06%. Take `Cc1cc(C)n(-c2ccc(CNCc3ccc(OC(C)C)cc3)cn2)n1`: the cytotoxicity at 10 µM is -6.95%. With `Cn1nc(COc2cccnc2)c2c1CCN(c1cnccn1)C2` the figure was 1.34%; with `Cc1noc([C@@H]2CCO[C@@H]3CCN(Cc4ccc(C)s4)C[C@@H]32)n1`, -77.6%; with `CNC(=O)CN1CCOCC2(CCCN(Cc3ccc(F)cc3)C2)C1` (stereo unspecified), 6.88%. With `c1cnn(CCCO[C@@H]2CC[C@H]3[C@H]2OCCN3CC2CC2)c1`, the cytotoxicity at 10 µM is 5.93%. The same measure for `COc1ncc(C2(O)CCN(Cc3c(F)cccc3F)CC2)c(OC)n1`: 5.29%; for `Cc1ncnc2c1CCN(CC(=O)N(C)C)CC2`: -101%.

As for `O=C(c1cnccn1)N1CCC2(CC1)CCN(Cc1ccccn1)C2=O`, the cytotoxicity at 10 µM is 0.108%. The same measure for `CS(=O)(=O)N1Cc2cnn(CC3CC3)c2C(COCC2CC2)C1` (stereo unspecified): 9.43%. The same measure for `Cn1ccnc1CN1CCC2(CC(=O)N(c3ccsc3)C2)C1` (stereo unspecified): -82.7%. The same measure for `CN(C)CC(=O)N1C[C@H]2CCC[C@@]2(COc2ccccn2)C1`: 3.88%. `CCN1CCO[C@]2(CCC[C@H]2COCc2csc(C)n2)C1`: the cytotoxicity at 10 µM was determined as 0.153%.

For the origin of these results see ChEMBL document CHEMBL4513216, “Probing the Open Global Health Chemical Diversity Library for Multistage-Active Starting Points for Next-Generation Antimalarials” (ACS Infect Dis, 2020).
